Compounds with a hit are over-represented: about 9.8% of the library has one in this group of screens.
L major viab = inhibitors of Leishmania major promastigote growth | actives 9% (n = 200,000) | Leishmania major promastigotes, resazurin fluorescence viability | inhibition, % at 10 µM; in the data active means inhibition above about 50%;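 further: promastigotes grown with compound for 44 hours at 28 °C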
Rad51 HR inh = Rad51 (human) homologous recombination inhibition; Q06609; hRad51 DNA strand exchange, fluorescence dequenching; inhibition, % at 10 µM; actives 0.085% (n = 200,000); AID 1385;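 active means inhibition above 40% at the single screening dose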;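 further: 0% = DMSO control wells and 100% = blanks with heterologous ssDNA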
Target sequence (Q06609 whole entry, looked up): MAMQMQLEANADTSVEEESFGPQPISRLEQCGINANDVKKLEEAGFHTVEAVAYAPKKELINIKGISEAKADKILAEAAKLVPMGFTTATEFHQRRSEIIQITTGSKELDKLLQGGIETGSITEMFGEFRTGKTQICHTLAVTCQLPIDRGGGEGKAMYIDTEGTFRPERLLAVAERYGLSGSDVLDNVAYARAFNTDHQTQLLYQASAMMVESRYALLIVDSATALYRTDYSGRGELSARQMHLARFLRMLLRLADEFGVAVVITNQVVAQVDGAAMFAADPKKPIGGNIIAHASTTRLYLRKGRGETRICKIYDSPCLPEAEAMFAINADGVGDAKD
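material = hRad51 filaments on single-stranded DNA | reagent = Donor/quencher-labelled 47-bp dsDNA substrate | compound = 10 µM final, single point | schedule = strand-exchange reaction 15 min at room temperature | measured by = fluorescein emission 520 nm, excitation 485 nm | read-out basis = % inhibition versus plate control and blank means | benchmarks = plate controls and plate blanks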
WT yeast gro inh = growth inhibition of WT yeast, mitochondrial fusion screen; mitochondrial fusion phenotypic screen, WT strain; inhibition, % at 10 µM; actives 2.1% (n = 190,000); AID 1362; in the data active means inhibition above about 58%; tested in S. cerevisiae
PMI act satM6P = activators of human phosphomannose isomerase at near-saturating mannose 6-phosphate | actives 0.34% (n = 190,000) | AID 1216 | activation factor at 20 µM | coupled PMI enzyme assay, resazurin fluorescence, 20 min; stronger effect = higher value; 1 = untreated enzyme, 0 = substrate-free blank;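 active means activation factor of 2 or more at 20 µM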
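Material: human phosphomannose isomerase with PGI, G6PDH, diaphorase coupling enzymes / Reagent: Man-6-P substrate 1.0 mM / Dosing: single compound dose of 20 µM, 1% DMSO final / Incubation: enzyme reaction with compound 20 min at room temperature / Signal: resorufin fluorescence (Ex 544/Em 590 nm) from resazurin via diaphorase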
Calpain2 inh = blocks pig calpain II enzyme activity; inhibition, % at 16 µM; purified calpain II, fluorogenic peptide substrate, 30 min; AID 1236; actives 0.37% (n = 220,000);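 active means inhibition above about 50%, limit read from the data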
PMI act = phosphomannose isomerase (human) activation. P34949. purified human PMI, coupled resazurin fluorescence, 20 min; stronger effect = higher value; 1 = vehicle control, 0 substrate-free wells. activation factor at 20 µM. actives 0.005% (n = 190,000). AID 1214;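 active means activation factor of 2 or more at 20 µM, relative to plate controls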
Starred values were filed as active, the others as inactive; i = inactive; . = no result given.

SMILES	L major viab	Rad51 HR inh	WT yeast gro inh	PMI act satM6P	Calpain2 inh	PMI act
CCC(=O)O/N=C(\N)c1ccc(Oc2cc(C)c(Cl)c(C)c2)c([N+](=O)[O-])c1	.	16.4	.	.	4.3	.
Oc1ccc(CN2CCN(Cc3ccccc3)CC2)c2cccnc12	100.2*	1.9	-10.5	.	11.0	.
Cc1cc(NCCCN2CCOCC2)n2nc(C)c(-c3ccccc3)c2n1	66.1*	-9.3	8.4	1	-79.0	1
CCCOC(=O)/C(=C\c1ccc([N+](=O)[O-])o1)NC(=O)c1ccccc1	95.7*	-5.7	0.6	1.2	-2.9	1.2
CCOC(=O)c1c(C)[nH]c(C(=O)OCC(=O)Nc2cc(C)ccc2OC)c1C	1.1	.	-5.5	1.1	-28.0	1
CC1Cc2ccccc2N1C(=O)C1CCCN(S(=O)(=O)c2cccc3nsnc23)C1 (centres undefined)	46.3	5.2	16.7	0.9	54.8*	0.9
CCOc1ccc(NC(=O)c2cc3cc4ccc(OC)cc4nc3o2)cc1	100.1*	3.5	-1.4	1	i	1
Cc1cccc(NC(=O)C2CCN(S(=O)(=O)c3c(C)noc3/C=C/c3ccco3)CC2)n1	98.7*	4.8	12.5	1	3.3	1
C=CCn1cnc2c(c1=O)c1nc3ccccc3nc1n2/N=C/c1cc(OC)c(OC)c(OC)c1	100.2*	4.4	-1.6	0.9	-97.9	0.9
COc1ccc(Cl)cc1NC(=O)c1ccco1	64.4*	-10.7	3.5	1	4.3	1
CC(=O)N1CCN(c2ccc(NC(=O)c3ccc(Br)o3)cc2Cl)CC1	9.3	24.9	16.7	0.9	39.5	1
CN(C)c1cc(-c2ccc(Br)cc2)oc(=O)c1Cl	.	0.4	.	.	21.5	.
Cn1c(N2CCOCC2)c(/C=N/OC(=O)c2ccc(F)cc2)c2ccccc21	99.5*	-0.7	-8.9	0.9	-5.5	0.9
COc1cccc(C2(O)CC(C(F)(F)F)=NN2C(=O)c2ccccn2)c1 (centres undefined)	2.5	-4.4	-15.1	0.7	1.3	0.7
O=S(=O)(N1CCCCC1)N1CCN(c2cc(Cl)ccc2Cl)CC1	-0.5	19.2	73.6*	0.9	48.2	0.9
Cc1ccc(NC2Sc3ccccc3NC2=O)cc1 (centres undefined)	-11.7	-5.2	2.5	2.1*	-6.0	1.6
CCCn1c(=N)c(C(=O)NC2CCCC2)cc2c(=O)n3cccc(C)c3nc21	58.1*	0.5	-12.0	1	i	1
CC1=CC(=O)N(c2cccc(C(F)(F)F)c2)C1c1ccc(Cl)cc1 (centres undefined)	17.8	-0.6	34.0	1	18.8	1
CN(C)S(=O)(=O)c1ccc(Cl)c(C(=O)Nc2nc3ccccc3[nH]2)c1	-1.8	11.8	-4.1	1	-4.5	1
CC(C)c1ccc(N=c2c([N+](=O)[O-])nn(-c3ccc4c(c3)OCCO4)n2O)cc1	2.1	-1.8	29.4	0.8	14.8	0.8
Cn1c2ccccc2c(=O)c2c(=O)n(C3CCCCC3)c(-c3cccs3)nc21	40.0	2.1	35.4	1	-19.9	0.9
Cc1cc2n(n1)C(c1ccc3c(c1)OCO3)Nc1ccccc1-2 (centres undefined)	4.9	6.1	23.0	1	-199.4	1
O=C(NNC(=O)c1ccc([N+](=O)[O-])o1)c1ccccc1	97.7*	-20.8	-3.9	1	21.3	1.1
CCS(=O)(=O)N1Cc2ccccc2CC1C(=O)Nc1nc2ccc(C)cc2s1 (centres undefined)	92.4*	5.8	42.8	1	-20.1	1
S=C(Nc1ccc(Cl)cc1)Nc1cccc2cnccc12	3.1	.	61.6*	0.9	-11.7	0.7
SMILES	L major viab	Rad51 HR inh	WT yeast gro inh	PMI act satM6P	Calpain2 inh	PMI act
COc1ccc(/C=N/NC(=O)C(Cc2c[nH]c3ccccc23)NC(=O)OCC(C)C)cc1[N+](=O)[O-] (centres undefined)	99.4*	.	20.0	1	-50.0	1
Cc1c(Cl)c([N+](=O)[O-])nn1Cc1ccc(C(=O)Nc2ccc(Cl)cn2)o1	14.2	6.5	30.2	1	20.5	0.9
Cc1ccc(C(c2nnnn2CC2CCCO2)N2CCN(C)CC2)cc1 (centres undefined)	-3.6	.	16.0	1.2	-1.9	1
Cc1ccccc1S(=O)(=O)c1c(C)cc(C)n(C)c1=O	2.1	-1.1	-6.2	0.8	-11.2	0.9
Nc1cc(Nc2ccc(Br)cc2)nc(N)n1	.	-23.1	.	.	-5.7	.
CCCC(c1nnnn1CS(=O)(=O)c1ccc(C)cc1)N1CCN(c2ccccc2)CC1 (centres undefined)	5.4	-0.7	16.6	0.9	41.4	0.8
O=c1[nH]c(/C=C/c2ccccc2OC(F)F)nc2c1cnn2-c1ccccc1	62.2*	3.0	-10.2	1.2	-289.1	1.1
O=C(c1ccc(Br)o1)N1CCN(Cc2ccc3c(c2)OCO3)CC1	8.9	1.4	11.9	0.9	-5.5	0.9
CC1CCCC(C)N1CC(O)COCC1COc2ccccc2O1 (centres undefined)	52.2*	3.0	-14.7	1	-14.1	1.1
CSC1=NNC(c2ccc(C(C)(C)C)cc2)=NN1	.	-5.8	.	.	-10.3	.
COc1ccc(OC)c(NC(=O)COC(=O)Cc2ccc(Br)cc2)c1	4.1	-11.9	66.8*	0.8	29.7	0.8
CCNC(=O)N1c2ccc(OCC)cc2C(C)=CC1(C)C	11.1	3.7	11.7	0.7	-5.1	1.2
CCOP(=O)(OCC)C(Nc1ccc(C)cc1)c1ccco1 (centres undefined)	-5.2	24.2	-1.2	1.2	-12.7	1.1
Cc1cccc(CN2CCN(c3nc4nonc4nc3NC3CC3)CC2=O)c1	-0.1	0.6	8.1	1	-9.9	1
COc1cccc(NC(=O)Cc2cccs2)c1	-6.5	-11.2	-15.8	0.9	-28.2	0.9
CN1CCN(S(=O)(=O)c2ccc(N3CCN(C(c4ccccc4)c4ccccc4)CC3)nc2)CC1	100.0*	23.6	69.2*	0.8	-100.5	0.8
CCCCCCOc1cccc(N)c1	3.0	-2.1	-50.1	0.8	-3.3	1.2
Cc1cc(C(=O)COC(=O)c2ccc[nH]c2=O)c(C)n1-c1ccccc1	70.7*	0.9	14.5	1	28.3	0.8
COC(=O)c1ccc(NC(=O)Nc2ccc(F)c(Cl)c2)cc1	-5.5	-3.5	61.5*	0.9	12.2	0.9
O=C(NNC(=S)Nc1ccc(F)cc1)C1[C@H]2CCCC[C@@H]12 (some centres undefined)	.	.	.	.	8.1	.
CC(C)c1ccc(NCCC(=O)c2ccc(Br)cc2)cc1	6.5	-0.3	-10.4	1.1	3.5	0.9
COc1ccccc1/C=C/C(=O)c1ccccc1	.	.	.	.	9.4	.
Clc1ccc(N2COC3c4cccc5cccc(c45)C32)cc1 (centres undefined)	-2.2	1.1	39.7	0.9	-1.5	1
CCCn1c(N/N=C(C)\C=C\c2ccccc2)nc2c1c(=O)[nH]c(=O)n2C	10.6	1.3	-15.7	1.6	-58.0	1.5
CCc1nc2ccccc2c(=O)n1NC(=O)c1c(O)c2ccccc2n(CC)c1=O	0.4	-61.8	22.8	1.1	-132.5	1
COc1ccc(Cl)cc1-n1c(C)cc(C(=O)O)c1C	-9.4	-1.4	16.6	1.1	-27.4	1.1
CCOC(=O)c1c(NC(C)=O)sc2c(OCC(O)CN(CC)CC)c(Br)ccc12 (centres undefined)	100.4*	.	9.7	1	-134.8	1

High-throughput results: PubChem, several laboratories
